What all share (assay type): functional
Test [1] concerns Mythimna separata. Put plainly: In vivo insecticidal activity against pre-third-instar larval stage of Mythimna separata (Oriental armyworm) in corn leaves assessed as corrected mortality rate at 1 mg/ml treated for 3 secs before larval infestation measured after 36 days by leaf-dipping method. Conditions: 864 h. An outline of the steps:
(§1)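 Leaf-dip assay: fresh corn leaves dipped 3 s in 1 mg/mL compound in acetone, then air-dried; acetone-only leaves served as control. Groups of 10 pre-third-instar larvae per dish fed treated leaves, replaced when consumed. After 48 h all dishes switched to untreated fresh leaves until adult emergence. Held at 25 ± 2 °C, RH 65–80%, 12 h/12 h light/dark. Corrected mortality scored.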

Test [2] relates to Mythimna separata. Put plainly: In vivo insecticidal activity against pre-third-instar larval stage of Mythimna separata (Oriental armyworm) in corn leaves assessed as corrected mortality rate at 1 mg/ml treated for 3 secs before larval infestation measured after 24 days by leaf-dipping method. Conditions: 576 h. The essentials:
as §1

The subject of test [3] is Mythimna separata. Briefly: In vivo insecticidal activity against pre-third-instar larval stage of Mythimna separata (Oriental armyworm) in corn leaves assessed as corrected mortality rate at 1 mg/ml treated for 3 secs before larval infestation measured after 12 days by leaf-dipping method. Conditions: 288 h. An outline of the steps:
as §1

As for `COc1cc([C@@H]2c3cc4c(cc3C[C@H]3COC(=O)[C@@H]32)OCO4)cc(OC)c1OC(=O)c1cccc(C)c1`, the mortality (in general, the share of the test organisms that died) at 1000 µg/mL in the test with Mythimna separata [1] was determined as 40.7%; with Mythimna separata [2], 25%; in the test on Mythimna separata [3], 17.8%.

Regarding `COc1cc([C@@H]2c3cc4c(cc3C[C@H]3COC(=O)[C@@H]32)OCO4)cc(OC)c1OC(=O)c1cccc([N+](=O)[O-])c1`, the mortality at 1000 µg/mL in the test on Mythimna separata [1] came out at 51.8%; in the test on Mythimna separata [2], 14.2%; in the test on Mythimna separata [3], 3.5%.

On to `COc1cc([C@@H]2c3cc4c(cc3C[C@H]3COC(=O)[C@@H]32)OCO4)cc(OC)c1OC(=O)c1cc([N+](=O)[O-])cc([N+](=O)[O-])c1`, for which the results for the mortality at 1000 µg/mL with Mythimna separata [1], in the test on Mythimna separata [2] and in the test on Mythimna separata [3] were 22.2%, 25% and 14.2%, respectively.

As to `COc1cc([C@@H]2c3cc4c(cc3C[C@H]3COC(=O)[C@@H]32)OCO4)cc(OC)c1OC(=O)c1ccccc1Cl`, the mortality at 1000 µg/mL with Mythimna separata [1] was 37%; in the test on Mythimna separata [2], 25%; in the test with Mythimna separata [3], 17.8%.

As for `COc1cc([C@@H]2c3cc4c(cc3C[C@H]3COC(=O)[C@@H]32)OCO4)cc(OC)c1OC(=O)/C=C/c1ccccc1`, the mortality at 1000 µg/mL in the test with Mythimna separata [1] was determined as 48.1%; in the test with Mythimna separata [2] it was 17.8%; in the test on Mythimna separata [3], 10.7%.

For `COc1cc([C@@H]2c3cc4c(cc3C[C@H]3COC(=O)[C@@H]32)OCO4)cc(OC)c1OC(=O)c1ccccc1`, the mortality at 1000 µg/mL in the test with Mythimna separata [1] is 48.1%; in the test on Mythimna separata [2], 42.8%; in the test on Mythimna separata [3], 28.5%.

As for `COc1ccc(C(=O)Oc2c(OC)cc([C@@H]3c4cc5c(cc4C[C@H]4COC(=O)[C@@H]43)OCO5)cc2OC)cc1`, the values for the mortality at 1000 µg/mL in the test on Mythimna separata [1], in the test on Mythimna separata [2] and in the test on Mythimna separata [3] were 25.9%, 21.4% and 3.5%, respectively.

As to `COc1cc([C@@H]2c3cc4c(cc3C[C@H]3COC(=O)[C@@H]32)OCO4)cc(OC)c1OC(=O)c1ccncc1`, the mortality at 1000 µg/mL with Mythimna separata [1] turned out to be 59.2%; in the test with Mythimna separata [2], 21.4%; in the test with Mythimna separata [3], 14.2%.

In the case of `CC(=O)O[C@@H]1C[C@H](O)[C@@]23CO[C@@H](O)[C@]1(C)[C@@H]2C[C@@H](O)[C@]1(C)[C@@H]3C(=O)[C@H](OC(C)=O)[C@@]2(C)[C@H](c3ccoc3)C[C@H]3O[C@]321` [TOOSENDANIN], the mortality at 1000 µg/mL amounted to 40.7% in the test with Mythimna separata [1], 35.7% in the test with Mythimna separata [2] and 21.4% with Mythimna separata [3].

In the case of `COc1cc([C@@H]2c3cc4c(cc3C[C@H]3COC(=O)[C@@H]32)OCO4)cc(OC)c1OC(=O)c1cccnc1`, the mortality at 1000 µg/mL in the test on Mythimna separata [1] stood at 62.9%; in the test on Mythimna separata [2], 10.7%; with Mythimna separata [3], 3.5%.

With `COc1cc([C@@H]2c3cc4c(cc3C[C@H]3COC(=O)[C@@H]32)OCO4)cc(OC)c1OC(=O)Cc1ccccc1`, the mortality at 1000 µg/mL with Mythimna separata [1] is 29.6%; with Mythimna separata [2], 25%; with Mythimna separata [3], 10.7%.

Take `COc1cc([C@@H]2c3cc4c(cc3C[C@H]3COC(=O)[C@@H]32)OCO4)cc(OC)c1OC(=O)Cc1cccc2ccccc12`: the mortality at 1000 µg/mL with Mythimna separata [1] turned out to be 37%; with Mythimna separata [2], 17.8%; in the test with Mythimna separata [3], 7.1%.

Turning to `COc1cc([C@@H]2c3cc4c(cc3C[C@H]3COC(=O)[C@@H]32)OCO4)cc(OC)c1OC(=O)c1ccc(C)cc1`, the mortality at 1000 µg/mL in the test with Mythimna separata [1] turned out to be 33.3%; with Mythimna separata [2] it was 17.8%; in the test on Mythimna separata [3], 7.1%.

Consider `COc1cc([C@@H]2c3cc4c(cc3C[C@H]3COC(=O)[C@@H]32)OCO4)cc(OC)c1OC(=O)CCCc1c[nH]c2ccccc12`, for which the mortality at 1000 µg/mL with Mythimna separata [1] was 40.7%; with Mythimna separata [2], 14.2%; with Mythimna separata [3], 10.7%.

As to `COc1cc([C@@H]2c3cc4c(cc3C[C@H]3COC(=O)[C@@H]32)OCO4)cc(OC)c1OC(=O)c1ccc(Cl)cc1`, the mortality at 1000 µg/mL with Mythimna separata [1] came out at 29.6%; in the test with Mythimna separata [2], 14.2%; with Mythimna separata [3] it was 0%.

Take `COc1cc([C@@H]2c3cc4c(cc3C[C@H]3COC(=O)[C@@H]32)OCO4)cc(OC)c1OC(=O)c1ccc([N+](=O)[O-])cc1`: the mortality at 1000 µg/mL was 40.7% with Mythimna separata [1], 17.8% with Mythimna separata [2] and 7.1% in the test with Mythimna separata [3].

For the origin of these results see ChEMBL document CHEMBL3046209, “Semisynthesis and quantitative structure-activity relationship (QSAR) study of novel aromatic esters of 4'-demethyl-4-deoxypodophyllotoxin as insecticidal agents” (2009).
